Assay results reported in ChEMBL document CHEMBL3612021, “Structure-kinetics relationships of Capadenoson derivatives as adenosine A1 receptor agonists” (Eur J Med Chem, 2015).

Assays:
[1] = target: T1, Adenosine receptor A1 (Homo sapiens) (UniProt P30542); experiment: Displacement of [3H]DPCPX from human adenosine A1 receptor expressed in CHO cell membranes assessed as kinetic rate index by measuring ratio of binding at earlier and later time points by competition association assay
T1 sequence (whole entry): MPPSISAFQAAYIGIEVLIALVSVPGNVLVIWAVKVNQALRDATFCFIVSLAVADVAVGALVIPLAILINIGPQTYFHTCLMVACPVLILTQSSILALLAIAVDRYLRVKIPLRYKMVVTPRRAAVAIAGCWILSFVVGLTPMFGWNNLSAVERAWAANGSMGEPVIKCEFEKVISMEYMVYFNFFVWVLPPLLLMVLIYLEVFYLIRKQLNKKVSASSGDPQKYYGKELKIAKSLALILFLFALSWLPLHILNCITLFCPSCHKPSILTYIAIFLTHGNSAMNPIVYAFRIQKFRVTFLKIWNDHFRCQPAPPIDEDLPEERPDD
Procedure, shortened: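 Dual-point competition association assay with [3H]DPCPX on CHO membranes stably expressing hA1. Specific binding is read at two time points in the presence of the test ligand. KRI is the ratio of binding at the earlier to the later time point (n = 2; both values reported).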

[2] = target: Adenosine receptor A2a (Homo sapiens) (UniProt P29274); experiment: Displacement of [3H]ZM241385 from human adenosine A2A receptor expressed in HEK293 cell membranes at 1 uM by competition association assay
[3] = target: T1, Adenosine receptor A1 (Homo sapiens); experiment: Agonist activity at human adenosine A1 receptor expressed in CHO cell membranes by [35S]GTPgammaS binding assay relative to 100 uM CPA; assay type: functional
Procedure, shortened: (§1)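 CHO-hA1 membrane homogenates (3 µg) equilibrated 30 min at 25 °C in 50 mM Tris, 100 mM NaCl, 5 mM MgCl2, 1 mM EDTA, 1 mM DTT, 0.05% BSA, pH 7.4, with 3 µM GDP, saponin and ligand over a concentration range. [35S]GTPγS then added (final 0.3 nM) and incubated 90 min at 25 °C. Filtration on GF/B, ice-cold washes, scintillation counting. n = 3.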

[4] = target: T2, Adenosine receptor A2b (Homo sapiens) (UniProt P29275); experiment: Displacement of [3H]PSB603 from human adenosine A2B receptor expressed in CHO cell membranes at 1 uM by competition association assay
T2 sequence (whole entry): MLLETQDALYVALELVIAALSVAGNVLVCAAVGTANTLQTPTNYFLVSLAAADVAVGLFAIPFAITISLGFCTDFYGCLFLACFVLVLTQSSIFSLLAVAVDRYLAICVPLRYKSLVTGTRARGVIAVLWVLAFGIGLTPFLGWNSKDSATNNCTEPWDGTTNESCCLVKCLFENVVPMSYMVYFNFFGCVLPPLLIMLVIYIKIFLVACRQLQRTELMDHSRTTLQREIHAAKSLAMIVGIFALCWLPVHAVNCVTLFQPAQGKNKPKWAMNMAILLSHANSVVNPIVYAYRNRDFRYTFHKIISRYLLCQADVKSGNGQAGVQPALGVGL
Procedure, shortened: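 Single-point test at 1 µM measuring percent displacement of specific [3H]PSB603 binding on CHO membranes stably expressing human A2B receptors.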

Adenosine receptor A1 = target: T3, Adenosine receptor A1 (Homo sapiens, UniProt P30542); experiment: Agonist activity at human adenosine A1 receptor expressed in CHO cell membranes by [35S]GTPgammaS binding assay; assay type: functional; procedure, shortened: as §1
T3 sequence (P30542 whole entry): T1 sequence (whole entry)

[5] = target: T4, Adenosine receptor A3 (Homo sapiens) (UniProt P0DMS8); experiment: Displacement of [3H]PSB11 from human adenosine A3 receptor expressed in CHO cell membranes at 1 uM by competition association assay
T4 sequence (whole entry): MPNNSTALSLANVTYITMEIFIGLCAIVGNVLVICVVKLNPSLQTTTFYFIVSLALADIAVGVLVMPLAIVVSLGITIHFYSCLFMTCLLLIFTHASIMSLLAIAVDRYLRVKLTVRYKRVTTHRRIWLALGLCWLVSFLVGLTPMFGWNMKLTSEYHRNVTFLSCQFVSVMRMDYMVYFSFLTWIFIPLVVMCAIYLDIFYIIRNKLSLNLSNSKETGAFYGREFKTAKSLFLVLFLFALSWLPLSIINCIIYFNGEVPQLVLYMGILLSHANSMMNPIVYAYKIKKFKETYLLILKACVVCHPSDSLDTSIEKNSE
Procedure, shortened: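 Single-point screen at 1 µM measuring displacement of specific [3H]PSB11 binding on CHO cell membranes stably expressing human A3 receptors.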

[6] = target: Adenosine receptors; A1 & A3 (Homo sapiens) (UniProt P30542+P0DMS8); experiment: Selectivity for human adenosine A1 receptor expressed in CHO cell membranes over human adenosine A3 receptor expressed in CHO cell membrane; assay type: cell-based
[7] = target: T1, Adenosine receptor A1 (Homo sapiens); experiment: Displacement of [3H]DPCPX from human adenosine A1 receptor expressed in CHO cell membranes at 1 uM by competition association assay
[8] = target: T1, Adenosine receptor A1 (Homo sapiens); experiment: Displacement of [3H]DPCPX from human adenosine A1 receptor expressed in CHO cell membranes assessed as residence time by competition association assay
Procedure, shortened: (§2)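 Competition association assay on CHO cell membranes stably expressing hA1, with [3H]DPCPX as tracer. kon and koff come from these association curves (n ≥ 3, ± SEM). Residence time is shown alongside koff and corresponds to 1/koff in minutes.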

[9] = target: T1, Adenosine receptor A1 (Homo sapiens); experiment: Displacement of [3H]DPCPX from human adenosine A1 receptor expressed in CHO cell membranes assessed as dissociation rate constant by competition association assay; procedure, shortened: as §2
[10] = target: T1, Adenosine receptor A1 (Homo sapiens); experiment: Displacement of [3H]DPCPX from human adenosine A1 receptor expressed in CHO cell membranes assessed as association rate constant by competition association assay; procedure, shortened: as §2

Sequence of Adenosine receptor A2a (Homo sapiens) (P29274 whole entry): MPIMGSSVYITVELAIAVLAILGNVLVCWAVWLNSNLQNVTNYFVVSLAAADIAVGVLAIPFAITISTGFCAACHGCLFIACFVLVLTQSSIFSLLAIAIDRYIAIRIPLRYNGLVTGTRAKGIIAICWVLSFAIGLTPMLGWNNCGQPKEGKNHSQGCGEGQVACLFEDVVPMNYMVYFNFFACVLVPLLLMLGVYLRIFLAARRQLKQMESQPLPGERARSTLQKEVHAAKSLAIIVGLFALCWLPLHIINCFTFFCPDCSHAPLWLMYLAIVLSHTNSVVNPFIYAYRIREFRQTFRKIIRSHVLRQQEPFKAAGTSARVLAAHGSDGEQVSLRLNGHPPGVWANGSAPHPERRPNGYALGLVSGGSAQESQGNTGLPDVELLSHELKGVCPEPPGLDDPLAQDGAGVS

Compound | Ratio [1] | inhibition [7] [%] | TIME [8] [h] | K [9] [min⁻¹] | K [10] | also measured
COc1ccc(-c2nc(CSc3nc(N)c(C#N)c(-c4ccc(OC)cc4)c3C#N)cs2)cc1 | 1.22 |  |  |  |  | 
COc1ccc(-c2c(C#N)c(N)nc(SCc3csc(-c4ccccc4)n3)c2C#N)cc1 | 1.23 | > 80 |  |  |  | inhibition [2]: 0%; Emax [3]: 105%; inhibition [4]: 63%; EC50 (Adenosine receptor A1): 1.9 nM; inhibition [5]: 27%; Selectivity ratio [6]: > 100
N#Cc1c(N)nc(SCc2csc(-c3ccc(Cl)cc3)n2)c(C#N)c1-c1ccc2c(c1)OCO2 | 2 | > 80 | 1.04 | 0.016 | 2.4 ×10⁶ /M/min | 
COc1ccc(-c2c(C#N)c(N)nc(SCc3nc(-c4ccc(Cl)cc4)sc3Cl)c2C#N)cc1 | 1.79 |  | 0.595 | 0.028 | 1.4 ×10⁶ /M/min | 
COc1ccc(-c2c(C#N)c(N)nc(SCc3csc(-c4ccc(Cl)cn4)n3)c2C#N)cc1 | 1.64 | > 80 | 0.477 | 0.035 | 3.4 ×10⁶ /M/min | 
COc1ccc(-c2c(C#N)c(N)nc(SCc3cscn3)c2C#N)cc1 | 1 |  |  |  |  | inhibition [2]: 0%; Emax [3]: 55%; EC50 (Adenosine receptor A1): 1.5 nM; inhibition [5]: 50%; Selectivity ratio [6]: > 100
COc1ccc(-c2c(C#N)c(N)nc(SCc3csc(-c4ccc(Br)cc4)n3)c2C#N)cc1 | 1.55 | > 80 | 0.833 | 0.02 | 2.4 ×10⁶ /M/min | 
N#Cc1c(N)nc(SCc2csc(-c3ccc(Cl)cc3)n2)c(C#N)c1-c1ccc(O)cc1 | 2.07 | > 80 | 0.595 | 0.028 | 4.3 ×10⁶ /M/min | 
COc1ccc(-c2c(C#N)c(N)nc(SCc3csc(-c4ccc(Cl)c(Cl)c4)n3)c2C#N)cc1 | 2.35 |  | 0.877 | 0.019 | 1.1 ×10⁶ /M/min | 
COc1ccc(-c2c(C#N)c(N)nc(SCc3csc(-c4ccc(F)cc4)n3)c2C#N)cc1 | 1.56 |  | 0.505 | 0.033 | 4.6 ×10⁶ /M/min | 
COc1ccc(-c2c(C#N)c(N)nc(SCc3csc(-c4ccccc4Cl)n3)c2C#N)cc1 | 1.53 | > 80 | 0.695 | 0.024 | 9.4 ×10⁵ /M/min | 
COc1ccc(-c2c(C#N)c(N)nc(SCc3csc(-c4ccc(C)cc4)n3)c2C#N)cc1 | 1.25 | > 80 |  |  |  | 
COc1ccc(-c2c(C#N)c(N)nc(SCc3csc(-c4ccc(I)cc4)n3)c2C#N)cc1 | 2.07 | > 80 | 1.51 | 0.011 | 1.6 ×10⁶ /M/min | 
COc1ccc(-c2c(C#N)c(N)nc(SCc3csc(-c4ccccn4)n3)c2C#N)cc1 | 1.08 | > 80 |  |  |  | inhibition [2]: 0%; Emax [3]: 99%; inhibition [4]: 0%; EC50 (Adenosine receptor A1): 7.6 nM; inhibition [5]: 22%; Selectivity ratio [6]: > 100
COc1ccc(-c2c(C#N)c(N)nc(SCc3csc(-c4cccc(Cl)c4)n3)c2C#N)cc1 | 1.6 | > 80 | 0.667 | 0.025 | 7.7 ×10⁵ /M/min | 
COc1ccc(-c2c(C#N)c(N)nc(SCc3csc(-c4ccc(Br)cn4)n3)c2C#N)cc1 | 1.71 | > 80 | 0.555 | 0.03 | 1.4 ×10⁶ /M/min | 
N#Cc1c(N)nc(SCc2ccccc2[N+](=O)[O-])nc1-c1ccc2c(c1)OCO2 |  | > 80 |  |  |  | 

Compound | Ratio [1] | inhibition [7] [%] | TIME [8] [h] | K [9] [min⁻¹] | K [10] | also measured
N#Cc1c(N)nc(SCc2coc(-c3ccc(F)cc3)n2)nc1-c1ccc2c(c1)OCO2 |  | > 80 |  |  |  | 
N#Cc1c(N)nc(SCc2csc(-c3ccccc3)n2)c(C#N)c1-c1ccc(O)cc1 |  | > 80 |  |  |  | 
N#Cc1c(NCCc2ccccc2)nc(SCc2csc(-c3ccc(Cl)cc3)n2)nc1-c1ccc2c(c1)OCO2 |  | < 80 |  |  |  | 
CCOc1ccc(-c2nc(SCc3csc(-c4ccc(Cl)cc4)n3)nc(N)c2C#N)cc1 |  | < 80 |  |  |  | 
N#Cc1c(NC2CCCC2)nc(SCc2csc(-c3ccc(Cl)cc3)n2)nc1-c1ccc2c(c1)OCO2 |  | < 80 |  |  |  | 
CC(=O)Nc1ccc(-c2nc(SCc3cccc(CCC(=O)N4CCN(C)CC4)n3)nc(N)c2C#N)cc1 |  | < 80 |  |  |  | 
COc1ccc(-c2nc(CSc3nc(N)c(C#N)c(-c4ccc5c(c4)OCO5)n3)cs2)cc1 |  | > 80 |  |  |  | 
CC(=O)Nc1ccc(-c2nc(SCc3cccc(CCC(=O)N4CCN(CCCCN5CCC(C)CC5)CC4)n3)nc(N)c2C#N)cc1 |  | < 80 |  |  |  | 
N#Cc1c(N)nc(SCc2csc(-c3ccc(Cl)cc3)n2)nc1-c1ccccc1 |  | > 80 |  |  |  | 
CNc1nc(SCc2csc(-c3ccc(Cl)cc3)n2)cc(-c2ccc3c(c2)OCO3)c1C#N |  | > 80 |  |  |  | 
N#Cc1c(NCc2ccccc2)nc(SCc2csc(-c3ccc(Cl)cc3)n2)nc1-c1ccc2c(c1)OCO2 |  | < 80 |  |  |  | 
N#Cc1c(NCC(c2ccccc2)c2ccccc2)nc(SCc2csc(-c3ccc(Cl)cc3)n2)nc1-c1ccc2c(c1)OCO2 |  | < 80 |  |  |  | 
CC(C)Nc1nc(SCc2csc(-c3ccc(Cl)cc3)n2)nc(-c2ccc3c(c2)OCO3)c1C#N |  | < 80 |  |  |  | 
CCNCCN1CCN(C(=O)CCc2cccc(CSc3nc(N)c(C#N)c(-c4ccc(NC(C)=O)cc4)n3)n2)CC1 |  | < 80 |  |  |  | 
N#Cc1c(N)nc(SCc2csc(N3CCOCC3)n2)c(C#N)c1-c1ccc(O)cc1 |  | > 80 |  |  |  | 
N#Cc1c(NCCCCc2ccccc2)nc(SCc2csc(-c3ccc(Cl)cc3)n2)nc1-c1ccc2c(c1)OCO2 |  | < 80 |  |  |  | 
